CHOP inhibitor – CHOP inhibition in unfolded protein response; CHO-K1 CHOP-promoter luciferase, tunicamycin-induced, 15-18 h; 3.8% of 220,000 active; inhibition, % at 10 µM;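 active = compounds that reduced the stress-induced luciferase reporter signal by more than about 70% of percent inhibition, limit read from the data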;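 note: 0% = tunicamycin plus vehicle and 100% = wells without tunicamycin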
Dynein cargo inh – blocks dynein driven cargo transport along microtubules. AID 1381. z-score, hits read low. 0.47% of 220,000 active. 3617.4 mouse cells, GR-EGFP nuclear translocation imaging; test concentration mostly 20 µM; stimulated with dexamethasone, 1 µM; hits give low values;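 active = plate z-score of nuclear minus cytoplasmic receptor signal below a set negative limit, without overly bright fluorescence or cell loss, cut at about -3.5 in these data, passing the limit was not always enough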;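 note: z-score of nuclear minus cytoplasmic ring GR-EGFP intensity difference per well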
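medium = tetracycline-free induction medium containing charcoal-stripped FBS | also added = 1.0 µM final dexamethasone stimulus | schedule = 48 h induction, 1 h compound, 30 min dex at 37 °C | technique = fixed, Hoechst-stained cells imaged at 10x for EGFP | measure = GR-EGFP nuclear translocation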
XBP1 UPR activ – adaptive UPR (XBP1) activation | 0.33% of 330,000 active | activation, % at 20 µM | CHO-XBP1 luciferase reporter, IRE1-XBP1 UPR activation, luminescence; percent of tunicamycin response, DMSO as zero;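 active = versus positive control, 20 µM dose yields 30% or more activation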;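 note: 100% = tunicamycin at 10 µg/mL and 0% = DMSO only wells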
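Material – CHO cell line with stable XBP1 luciferase reporter · Buffer or medium – F12 plus 10% FBS · Compound – single point, 20 µM final compound, 1% DMSO · Schedule – 16-18 h cell attachment at 37 °C, then 6 h compound exposure · Signal – Steady-Glo luminescence read · Benchmarks – high control tunicamycin 10 µg/mL final, low control DMSO vehicle only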
UPR CHOP act – apoptotic UPR (CHOP) activation. CHO-CHOP luciferase reporter, luminescence; percent of tunicamycin response over DMSO baseline. activation, % at 10 µM. 0.34% of 330,000 active. AID 449763;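 active = at 10 µM dose, activation of 40% or more, normalized to positive control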;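 note: 100% = tunicamycin at 10 µg/mL and 0% = DMSO alone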
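Assay system: CHO-CHOP cells, stable luciferase reporter of PERK-eIF2a-CHOP signalling / Buffer or medium: F12 plus 10% serum / Compound dosing: one dose, 10 µM in 0.5% DMSO / Times: 6 h compound treatment, 37 °C / Technique: luciferase luminescence / Read-out: % reporter activation, DMSO baseline versus tunicamycin full activation / Benchmarks: tunicamycin and DMSO controls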
T cruzi repl – blocks replication of Trypanosoma cruzi; T. cruzi beta-gal in NIH3T3, luminescence, 90 h; inhibition, % (concentration not given with the values); 1.4% of 300,000 active; AID 1885;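 active = mean inhibition across valid replicates above about 55%, limit read from the data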;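 note: signal also drops with host cell toxicity which is not excluded here; 0% = plate median of DMSO wells and 100% = zero luminescence signal; higher percent means less beta-gal luminescence so fewer parasites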
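Incubation – ≥90 h infection period, 3 h prior cell attachment · System – NIH/3T3 fibroblasts plus reporter T. cruzi · Doses – compound pinned at 50 nL/well, DMSO · Read-out basis – percent inhibition of parasite-derived β-gal signal · Signal – luminescent β-galactosidase signal after 60 min lysis · Also added – 5000 T. cruzi trypomastigotes/well · Medium – Low-serum DMEM with 2% FBS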
L major viab – inhibitors of Leishmania major promastigote growth; Leishmania major promastigotes, resazurin fluorescence viability; inhibition, % at 10 µM; 9% of 200,000 active; AID 1063; in the data active = inhibition above about 50%;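 note: promastigotes grown with compound for 44 hours at 28 °C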
An asterisk follows results filed as active; nt = not tested or not shown. The full list was thinned out, with hits kept by preference.

SMILES	CHOP inhibitor	Dynein cargo inh	XBP1 UPR activ	UPR CHOP act	T cruzi repl	L major viab
c1cncc(Nc2nc(-c3cccnc3)cs2)c1	31.5	0.443	-0.9	-1.9	29.0	20.6
Cc1ccc(OCCN2C(=O)c3ccccc3C2=O)c([N+](=O)[O-])c1	-46.3	1.05	16.6	6.9	3.0	-5.3
CCC(C)(C)C1CCc2nc3ccccc3c(C(=O)OC(C)C(=O)Nc3c(C)n(C)n(-c4ccccc4)c3=O)c2C1 (stereo unspecified)	61.9	-0.328	7.2	0.3	31.6	83.7*
O=C(CSc1nc2ccccc2o1)N1c2ccccc2Sc2ccc(C(F)(F)F)cc21	19.0	0.708	-0.8	2.3	50.1	79.7*
CC(=O)c1ccccc1OCC(O)CN1CCN(CCN2C(=O)c3cccc4cccc(c34)C2=O)CC1 (stereo unspecified)	31.0	-0.899	3.7	-0.6	52.2	99.4*
C(=C\c1ccccc1)/CN1CCN(C(c2ccccc2)c2ccccc2)CC1	22.6	-0.811	-4.6	0.2	-2.2	27.2
O=C(c1cc[n+]([O-])cc1)N1CCCC(N2CCN(c3cccc(C(F)(F)F)c3)CC2)C1 (stereo unspecified)	nt	nt	-1.7	-0.7	-1.4	nt
COc1ccc(/C=C2\SC(N3CCCCC3)=NC2=O)cc1	nt	nt	5.0	6.0	10.6	nt
CN(C)c1ncc(CN2CCC(CO)(CCCc3ccccc3)CC2)s1	-11.0	0.414	-1.9	-0.9	56.4*	nt
CC1CC(C)CN(CCOCCSc2ccccc2)C1 (stereo unspecified)	7.3	-0.525	-1.9	-1.3	60.0*	89.4*
C=C1C[C@H](O[C@@H]2O[C@H](CO)[C@@H](O)[C@H](O)[C@H]2O)[C@@H]2[C@H](OC(=O)[C@H]2C)[C@H]2[C@H](C)[C@H](O)C[C@@H]12	nt	nt	-3.6	-1.5	nt	nt
Cc1ccc2nc(C3CCCN(C(=S)Nc4cccc(C)c4C)C3)[nH]c2c1 (stereo unspecified)	53.3	0.0631	-4.9	-1.7	32.5	82.0*
Cc1ccc(-n2c(SCC(=O)Nc3cccc(S(N)(=O)=O)c3)nc3ccccc32)cc1	65.2	-0.239	1.2	2.4	-17.3	77.8*
O=C(Cn1cnc([N+](=O)[O-])n1)NCCO	15.6	-0.13	-0.5	0.3	-3.3	-8.4
O=C(Nc1cccc(Cl)c1)Nc1nccs1	-22.1	-1.49	6.2	6.4	-16.2	6.3
CC(C)(CO)NCc1cc(Br)ccc1OCc1ccccc1	19.3	-0.426	-1.2	1.2	-7.7	23.8
C/C(=N\Nc1nc2ccccc2[nH]1)c1ccc2c(c1)OCO2	0.7	1.84	29.8	5.8	78.4*	100.5*
O=C(NCc1ccco1)c1cccs1	76.3*	-0.521	-3.6	-0.7	-17.6	-4.2
CC(=O)Nc1ccc(NC(=O)CSc2ccc(-c3ccc(-n4ccnc4)cc3)nn2)cc1	nt	nt	-1.7	1.1	-0.3	nt
O=C(NCc1ccco1)c1cc([N+](=O)[O-])cc([N+](=O)[O-])c1	15.3	-0.373	-2.1	0.0	47.1	57.9*
O=C(NCc1ccco1)c1cccn2c(=O)c3cc4ccccc4cc3nc12	-54.6	-3.66	nt	nt	nt	14.0
CCCCN1C(=O)N(c2ccccc2Cl)C(C)(O)CC1(C)C (stereo unspecified)	nt	nt	-3.9	-1.8	2.2	nt
CCN(CC)CCNC(=O)C(=O)Nc1cc2c3c(c1)CCC(=O)N3CCC2	nt	nt	-2.4	-0.9	1.2	nt
Cc1ccc(S(=O)(=O)N2CCN(C(=O)COC(=O)CSc3ccccc3)CC2)c(C)c1	nt	nt	1.2	-0.5	13.3	nt
O=C(OCCN1C(=O)c2ccccc2C1=O)c1cc(S(=O)(=O)N2CCOCC2)ccc1Cl	-21.0	1.02	-3.4	1.0	nt	4.0
SMILES	CHOP inhibitor	Dynein cargo inh	XBP1 UPR activ	UPR CHOP act	T cruzi repl	L major viab
CCCCCCCCOC(=O)/C=C/c1c(C)[nH]c(=O)[nH]c1=O	52.3	-0.0424	-1.7	0.3	30.0	93.0*
CCCCCOc1ccc(C(C)(O)C(CN2CCOCC2)c2ccccc2)cc1 (stereo unspecified)	nt	nt	-1.2	3.4	-6.0	nt
CCCn1c(N)c(C(=O)CSc2nnc(-c3cccs3)n2C2CC2)c(=O)[nH]c1=O	nt	nt	-0.8	0.3	nt	nt
CCc1ccc2[nH]c(=O)c(CN(Cc3nnnn3C3CCCC3)C3CCCCC3)cc2c1	78.0*	-0.783	1.6	0.4	-16.0	36.5
Oc1oc(-c2cccc3ccccc23)nc1/C=N/c1nccs1	90.5*	0.338	-1.6	1.6	-14.1	2.3
O=C(/C=C/c1ccc([N+](=O)[O-])s1)N1CCN(c2ccccc2)CC1	nt	nt	-3.8	1.2	58.5*	nt
CCC1(C)N=C(c2ccc3c(c2)OCO3)CC(c2ccccc2O)N1 (stereo unspecified)	-5.4	-2.59	6.7	4.1	-11.6	95.3*
O=C(CCNC(=O)Cn1ccc2ccccc2c1=O)NCCc1ccc(Cl)cc1	33.7	-0.653	-0.9	0.1	-2.8	55.3*
Cc1ccc(-c2nc(CSc3nc4ccccc4c(=O)n3C)cs2)cc1	29.3	-0.383	-2.4	0.5	-13.7	75.8*
COc1cc(NC(=O)CCN2CCN(C)CC2)cc(OC)c1	nt	nt	-2.6	2.2	-3.8	nt
Cc1ccc(N=Cc2c(C)[nH]n(-c3nc4ccccc4[nH]3)c2=O)cc1	18.8	1.53	-1.1	1.6	-17.6	-2.0
CCOC(=O)C1(CCOc2ccccc2)CCN(Cc2cnc(SC)nc2)CC1	13.5	-0.889	0.1	-0.8	11.2	86.1*
O=C(NCc1cccnc1)C(=O)Nc1cc2c3c(c1)CC(=O)N3CCC2	nt	nt	-1.5	0.7	6.6	nt
Cc1cc(C)c2nc(N3CCC(C(=O)NCCCN4CC(C)CC(C)C4)CC3)sc2c1 (stereo unspecified)	-18.8	5.29	5.9	4.3	58.9*	98.6*
CC(=O)N1CCN(c2ccc(NCc3ccc(C)s3)cc2)CC1	-6.2	0.0307	-0.6	3.2	-6.7	-10.6
CN(C(=O)COC(=O)c1nc(Cl)ccc1Cl)c1ccccc1	nt	nt	-5.6	1.0	-4.7	nt
CC(C)CCN1C(=O)c2ccc(C(=O)Nc3ccccn3)cc2C1=O	nt	nt	-2.8	2.2	-4.1	nt
CC1CCN(CC(=O)N2c3ccccc3CC2C)CC1 (stereo unspecified)	0.2	-1.23	1.9	-0.5	7.4	1.9
Cc1ccc2nc(SCC(=O)c3ccc(Cl)s3)[nH]c2c1	70.7*	-0.143	1.7	1.5	2.3	16.5
Cn1cnnc1SC1c2cccc3cccc(c23)C1NS(=O)(=O)c1ccc(Cl)cc1 (stereo unspecified)	22.6	-1.12	-0.2	-2.5	6.6	53.2*
CCCCCCC(=O)NNC(=O)c1c(O)c2ccccc2n(CCC)c1=O	75.6*	-0.213	-0.1	0.2	-10.3	-7.6
CNC(=O)C1=C(C)n2c(nc3ccccc32)NC1c1ccc(OC)cc1 (stereo unspecified)	26.8	0.414	-0.2	1.9	0.4	-0.7

High-throughput results (PubChem)
